According to ChEMBL document CHEMBL1773054, “Ethionamide boosters: synthesis, biological activity, and structure-activity relationships of a series of 1,2,4-oxadiazole EthR inhibitors” (J Med Chem, 2011):
≈ marks a conversion by molar mass, not a printed value.

Tests used:
RAW264.7 [1] = test: Inhibition of EthR in Mycobacterium tuberculosis H37Rv expressing GFP infected in mouse RAW264.7 cells assessed as potentiation of ethionamide-induced inhibition of intracellular bacterial growth after 5 days by microscopic analysis; assay type: cell-based
[2] = Inhibition of EthR in Mycobacterium tuberculosis H37Rv expressing GFP infected in mouse RAW264.7 cells assessed as concentration required to ethionamide-induced 50% inhibition of bacterial growth after 5 days by microscopic analysis; assay type: cell-based; details: RAW264.7, 120 h
How it was run: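 Raw264.7 macrophages infected with M. tuberculosis H37Rv-GFP (MOI 1:1, 2 h, 37 °C, shaking); extracellular bacilli killed with amikacin 20 μM for 1 h. Cells added to wells holding ethionamide fixed at 0.1 μg/mL plus ten 2-fold dilutions of compound. Incubated 5 days at 37 °C, 5% CO2. Macrophages stained with SYTO 60, then imaged by automated confocal microscopy. Read-out is % infected cells. EC50 is the mean of two experiments.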

RAW264.7 [3] = test: Cytotoxicity against mouse RAW264.7 cells at > 30 uM; assay type: cell-based
[4] = Half life in CD1 mouse liver microsomes by LC-MS-MS analysis; assay type: ADME, Microsome
How it was run: (§1)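 Male CD-1 mouse liver microsomes (0.6 mg protein/mL), compound 1 μM with 1% methanol vehicle, 5 mM MgCl2, 1 mM NADP, 5 mM glucose-6-phosphate, 0.4 U/mL G6PDH, 50 mM potassium phosphate pH 7.4, 37 °C, duplicates.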

Liver = test: (§2) Intrinsic clearance in CD1 mouse liver microsomes by LC-MS-MS analysis; assay type: ADME, Microsome; details: mouse, microsomes; how it was run: as §1
[5] = Solubility of the compound at pH 7.4 after 24 hrs; assay type: physicochemical; details: buffer
How it was run: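 A 10 mM DMSO solution was diluted into PBS pH 7.4 or methanol and shaken gently 24 h at room temperature. It was then centrifuged and passed through a 0.45 μm filter. Filtrate was diluted in methanol and read by LC-MS-MS. Solubility was taken from the PBS/methanol mass-signal area ratio.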

[6] = biological target: HTH-type transcriptional regulator EthR (Mycobacterium tuberculosis, UniProt P9WMC1); test: Inhibition of Mycobacterium tuberculosis EthR interaction to ethA promoter after 5 mins by surface plasmon resonance assay
Sequence of HTH-type transcriptional regulator EthR (P9WMC1 whole entry): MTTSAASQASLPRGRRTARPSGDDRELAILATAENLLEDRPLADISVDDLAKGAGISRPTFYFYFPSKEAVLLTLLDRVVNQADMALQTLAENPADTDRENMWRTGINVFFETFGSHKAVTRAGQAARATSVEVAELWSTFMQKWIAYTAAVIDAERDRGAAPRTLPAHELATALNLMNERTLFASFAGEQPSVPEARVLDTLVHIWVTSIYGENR

[7] = as §2; assay type: ADME, Microsome; details: CD1, mouse, liver microsomes; how it was run: as §1

Compound: O=C(Cc1ncc[nH]1)N1CCC(c2nc(-c3cccs3)no2)CC1
- fold change (FC) (RAW264.7 [1]): 10
- EC50 [2]: > 5 µM

Compound: COc1ccc(CC(=O)N2CCC(c3nc(-c4cccs4)no3)CC2)cc1
- fold change (FC) (RAW264.7 [1]): 10
- EC50 [2]: > 5 µM

Compound: CC(CC(=O)N1CCC(c2nc(-c3cccs3)no2)CC1)C(F)(F)F (stereo unspecified)
- EC50 [2]: > 5 µM

Compound: CC(C)C[C@H](N)C(=O)N1CCC(c2nc(-c3cccs3)no2)CC1
- EC50 [2]: > 5 µM

Compound: O=C(Cc1ccc(F)cc1)N1CCC(c2nc(-c3cccs3)no2)CC1
- fold change (FC) (RAW264.7 [1]): 10
- EC50 [2]: 0.8 µM

Compound: COCCC(=O)N1CCC(c2nc(-c3cccs3)no2)CC1
- EC50 [2]: > 5 µM

Compound: O=C(CC1CCCC1)N1CCC(c2nc(-c3cccs3)no2)CC1
- Activity (RAW264.7 [3]): Toxic
- EC50 [2]: 0.4 µM

Compound: O=C(Cc1ccccc1Cl)N1CCC(c2nc(-c3cccs3)no2)CC1
- fold change (FC) (RAW264.7 [1]): 10
- EC50 [2]: > 5 µM

Compound: O=C(Cc1ccncc1)N1CCC(c2nc(-c3cccs3)no2)CC1
- fold change (FC) (RAW264.7 [1]): 10
- EC50 [2]: > 5 µM

Compound: CC(C)(C)CC(=O)N1CCC(c2nc(-c3cccs3)no2)CC1
- EC50 [2]: > 5 µM

Compound: CCCC(=O)N1CCC(c2nc(-c3cccs3)no2)CC1
- EC50 [2]: 2.1 µM

Compound: O=C(CCC(F)(C(F)(F)F)C(F)(F)F)N1CCC(c2nc(-c3cccs3)no2)CC1
- EC50 [2]: > 5 µM

Compound: O=C(CC(O)C(F)(F)F)N1CCC(c2nc(-c3cccs3)no2)CC1 (stereo unspecified)
- EC50 [2]: > 5 µM

Compound: O=C(CCC1CCCCC1)N1CCC(c2nc(-c3cccs3)no2)CC1
- EC50 [2]: 1.8 µM

Compound: O=S(=O)(CCC(F)(F)F)N1CCC(c2nc(-c3cccs3)no2)CC1
- EC50 [2]: > 5 µM

Compound: O=C(CCC(F)(F)F)N1CCC(c2nc(-c3cccs3)no2)CC1
- half-life [4]: 5 min
- Activity (RAW264.7 [3]): Non-toxic
- CL (Liver): 213 µL/min/mg
- EC50 [2]: 0.1 µM

Compound: CC(CC(F)(F)F)C(=O)N1CCC(c2nc(-c3cccs3)no2)CC1 (stereo unspecified)
- EC50 [2]: > 5 µM

Compound: CC(C)CC(=O)N1CCC(c2nc(-c3cccs3)no2)CC1
- EC50 [2]: 2.5 µM

Compound: CCCCC(=O)N1CCC(c2nc(-c3cccs3)no2)CC1
- EC50 [2]: 1.1 µM

Compound: O=C(Cc1ccccn1)N1CCC(c2nc(-c3cccs3)no2)CC1
- fold change (FC) (RAW264.7 [1]): 10
- EC50 [2]: > 5 µM

Compound: CC(=O)N1CCC(c2nc(-c3cccs3)no2)CC1
- EC50 [2]: > 5 µM

Compound: O=C(CCC(F)(F)F)N1CCC[C@@H](c2nc(-c3cccs3)no2)C1
- EC50 [2]: > 5 µM

Compound: O=C(CCC(F)(F)F)N1CC[C@H](c2nc(-c3cccs3)no2)C1
- EC50 [2]: 1.6 µM

Compound: O=C(Cc1ccccc1F)N1CCC(c2nc(-c3cccs3)no2)CC1
- fold change (FC) (RAW264.7 [1]): 10
- EC50 [2]: > 5 µM

Compound: O=C(CC(F)(F)F)N1CCC(c2nc(-c3cccs3)no2)CC1
- EC50 [2]: 1.3 µM

Compound: CCC(=O)N1CCC(c2nc(-c3cccs3)no2)CC1
- EC50 [2]: > 5 µM

Compound: O=C(CC1CC1)N1CCC(c2nc(-c3cccs3)no2)CC1
- solubility at 24 h [5]: 64 µg/mL (≈ 202 µM)
- Activity (RAW264.7 [3]): Non-toxic
- IC50 [6]: 1.1 µM
- EC50 [2]: 0.2 µM

Compound: CC(C)CCC(=O)N1CCC(c2nc(-c3cccs3)no2)CC1
- Activity (RAW264.7 [3]): Toxic
- EC50 [2]: 0.1 µM

Compound: O=C(CCc1cccs1)N1CCC(c2nc(-c3cccs3)no2)CC1
- fold change (FC) (RAW264.7 [1]): 10
- EC50 [2]: > 5 µM

Compound: O=C(CCC(F)(F)F)N1CCC[C@H](c2nc(-c3cccs3)no2)C1
- EC50 [2]: > 5 µM

Compound: O=C(O)CCC(=O)N1CCC(c2nc(-c3cccs3)no2)CC1
- EC50 [2]: > 5 µM

Compound: N#CCC(=O)N1CCC(c2nc(-c3cccs3)no2)CC1
- solubility at 24 h [5]: 194 µg/mL (≈ 642 µM)
- half-life [4]: 91 min
- microsomal CLint [7]: 11 µL/min/mg
- EC50 [2]: 1.5 µM

Compound: O=C(Cc1ccc(Cl)cc1)N1CCC(c2nc(-c3cccs3)no2)CC1
- fold change (FC) (RAW264.7 [1]): 10
- EC50 [2]: 2.2 µM

Compound: O=C(CCC(F)(F)F)N1CC[C@@H](c2nc(-c3cccs3)no2)C1
- solubility at 24 h [5]: 80 µg/mL (≈ 232 µM)
- half-life [4]: 298 min
- Activity (RAW264.7 [3]): Non-toxic
- EC50 [2]: 0.4 µM

Compound: O=C(Cc1cccnc1)N1CCC(c2nc(-c3cccs3)no2)CC1
- fold change (FC) (RAW264.7 [1]): 10
- EC50 [2]: > 5 µM

Compound: [N-]=[N+]=NCC(=O)N1CCC(c2nc(-c3cccs3)no2)CC1
- EC50 [2]: 1.2 µM

Compound: COc1ccccc1CC(=O)N1CCC(c2nc(-c3cccs3)no2)CC1
- fold change (FC) (RAW264.7 [1]): 10
- EC50 [2]: > 5 µM

Compound: Cc1cccc(CC(=O)N2CCC(c3nc(-c4cccs4)no3)CC2)c1
- fold change (FC) (RAW264.7 [1]): 10
- EC50 [2]: > 5 µM

Compound: O=C(Cc1cccs1)N1CCC(c2nc(-c3cccs3)no2)CC1
- solubility at 24 h [5]: 22 µg/mL (≈ 61.2 µM)
- half-life [4]: 3 min
- IC50 [6]: 0.5 µM
- microsomal CLint [7]: 412 µL/min/mg
- EC50 [2]: 0.1 µM

Compound: O=C(CC1CCCCC1)N1CCC(c2nc(-c3cccs3)no2)CC1
- Activity (RAW264.7 [3]): Toxic
- EC50 [2]: 0.3 µM

Compound: Cc1ccccc1CC(=O)N1CCC(c2nc(-c3cccs3)no2)CC1
- fold change (FC) (RAW264.7 [1]): 10
- EC50 [2]: > 5 µM

Compound: CC(C)(C)CCC(=O)N1CCC(c2nc(-c3cccs3)no2)CC1
- EC50 [2]: > 5 µM

Compound: CC(C)NCC(O)COc1cccc2ccccc12 (stereo unspecified) [PROPRANOLOL]
- half-life [4]: 13 min

Compound: O=C(c1ccccc1)N1CCC(c2nc(-c3cccs3)no2)CC1
- fold change (FC) (RAW264.7 [1]): 10
- EC50 [2]: > 5 µM

Compound: O=C(Cc1cccc(F)c1)N1CCC(c2nc(-c3cccs3)no2)CC1
- fold change (FC) (RAW264.7 [1]): 10
- EC50 [2]: > 5 µM

Compound: Cc1ccc(CC(=O)N2CCC(c3nc(-c4cccs4)no3)CC2)cc1
- fold change (FC) (RAW264.7 [1]): 10
- EC50 [2]: > 5 µM

Compound: COc1cccc(CC(=O)N2CCC(c3nc(-c4cccs4)no3)CC2)c1
- fold change (FC) (RAW264.7 [1]): 10
- EC50 [2]: > 5 µM

Compound: O=C(NCC(F)(F)F)N1CCC(c2nc(-c3cccs3)no2)CC1
- EC50 [2]: > 5 µM

Compound: COCC(=O)N1CCC(c2nc(-c3cccs3)no2)CC1
- EC50 [2]: > 5 µM

Compound: O=C(Cc1ccc(C(F)(F)F)cc1)N1CCC(c2nc(-c3cccs3)no2)CC1
- fold change (FC) (RAW264.7 [1]): 10
- EC50 [2]: > 5 µM

Compound: O=C(Cc1ccccc1C(F)(F)F)N1CCC(c2nc(-c3cccs3)no2)CC1
- fold change (FC) (RAW264.7 [1]): 10
- EC50 [2]: > 5 µM

Compound: CC1CCC(CC(=O)N2CCC(c3nc(-c4cccs4)no3)CC2)CC1 (stereo unspecified)
- EC50 [2]: > 5 µM

Compound: O=C(Cc1cccc(Cl)c1)N1CCC(c2nc(-c3cccs3)no2)CC1
- fold change (FC) (RAW264.7 [1]): 10
- EC50 [2]: > 5 µM

Compound: CC(C)[C@H](N)C(=O)N1CCC(c2nc(-c3cccs3)no2)CC1
- EC50 [2]: > 5 µM

Compound: O=C(CCC(F)(F)F)NCCCc1nc(-c2cccs2)no1
- EC50 [2]: > 5 µM

Compound: O=C(Cc1ccccc1)N1CCC(c2nc(-c3cccs3)no2)CC1
- IC50 [6]: 5.6 µM
- fold change (FC) (RAW264.7 [1]): 10
- EC50 [2]: 2.1 µM

Compound: O=C(CCC(F)(F)F)N1CC(c2nc(-c3cccs3)no2)C1
- EC50 [2]: > 5 µM

Compound: CC(C)CC(O)C(=O)N1CCC(c2nc(-c3cccs3)no2)CC1 (stereo unspecified)
- EC50 [2]: > 5 µM

Compound: O=C(Cc1cccc(C(F)(F)F)c1)N1CCC(c2nc(-c3cccs3)no2)CC1
- fold change (FC) (RAW264.7 [1]): 10
- EC50 [2]: > 5 µM
